Laboratory results reported in ChEMBL document CHEMBL1148146, “14'-Hydroxymytoxin B and 16-hydroxyroridin E, two new cytotoxic trichothecenes from Myrothecium roridum” (J Nat Prod, 2002).

Experiment: Cytotoxicity against human primary soft tissue sarcoma cells after overnight incubation by Alamar blue assay
Assay type: functional, cell-based
In short: (§1)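 Primary tumor cell cultures that passed histological and cytological screening; thawed at 37 °C, resuspended in maintenance medium, live/dead counted, plated at 1.0 × 10^3 cells/well. Samples added at 1/10 cell suspension volume, overnight at 37 °C. Alamar Blue then added at 1/10 well volume; fluorescence (ex 530, em 590 nm) read at 3 h and 3 days post-dye. Percent inhibition versus untreated and cell-free controls gave IC50.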

In order of falling IC50:
1. CC1=C[C@H]2O[C@@H]3C[C@@H](OC(=O)/C=C/C=C\C(OCCC4=CCOC4=O)C(C)O)[C@](C)([C@@]2(COC(=O)/C=C(\C)CCO)CC1)[C@]31CO1 (stereo partly specified) [TRICHOVERRITONE]  0.13 pM
2. C/C1=C\C(=O)OC[C@]23CCC(CO)=C[C@H]2O[C@@H]2C[C@@H](OC(=O)/C=C\C=C\[C@H]([C@@H](C)O)OCC1)[C@@]3(C)[C@]21CO1  0.046 pM
3. CC1=C[C@H]2O[C@@H]3C[C@@H](OC(=O)/C=C/C=C\C(OCCC4=CCOC4=O)C(C)O)[C@](C)([C@@]2(CO)CC1)[C@]31CO1 (stereo partly specified)  0.03 pM

Experiment: Cytotoxicity against human high-grade leiomyosarcoma cells after overnight incubation by Alamar blue assay
Assay type: functional, cell-based
In short: as §1

In order of falling IC50:
1. C/C1=C\C(=O)OC[C@]23CCC(CO)=C[C@H]2O[C@@H]2C[C@@H](OC(=O)/C=C\C=C\[C@H]([C@@H](C)O)OCC1)[C@@]3(C)[C@]21CO1  0.085 pM
2. CC1=C[C@H]2O[C@@H]3C[C@@H](OC(=O)/C=C/C=C\C(OCCC4=CCOC4=O)C(C)O)[C@](C)([C@@]2(COC(=O)/C=C(\C)CCO)CC1)[C@]31CO1 (stereo partly specified) [TRICHOVERRITONE]  0.026 pM
3. CC1=C[C@H]2O[C@@H]3C[C@@H](OC(=O)/C=C/C=C\C(OCCC4=CCOC4=O)C(C)O)[C@](C)([C@@]2(CO)CC1)[C@]31CO1 (stereo partly specified)  0.018 pM
